Experimental findings from ChEMBL document CHEMBL1138632, “Identification and structure-activity relationship studies of 3-methylene-2-norbornanone as potent anti-proliferative agents presumably working through p53 mediated apoptosis” (2004) are described below.

The structures appear in SMILES notation.

Assay [1] relates to CAKI-1. As to the kind of experiment: Fold selectivity expressed as ratio of LC50 for Caki cells with non-mutant p53 to LC50 for C33A cells with a mutation at Cys 273. Format: functional, Homo sapiens. In outline: (§1)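 Selectivity is the fold ratio of the Caki-1 (wild-type p53) LC50 to the mutant-p53 line LC50 (C33A or Ramos RA1). LC50s come from the 72 h anti-proliferation assay in RPMI/10% FBS, 0.001–100 range. Values are means of three experiments.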

In assay [2] the test system is CAKI-1. As to the kind of experiment: Fold selectivity expressed as ratio of LC50 for Caki cells with non-mutant p53 to LC50 for Ramos RA1 cells with a mutation at Asp 254. The class given is functional, Homo sapiens. The method, boiled down: as §1
The subject of assay [3] is CAKI-1. The experiment in a line: Lethal concentration required to kill 50% Caki-1 cells of the human renal carcinoma with non-mutant wt p53. Format: functional. To be noted: read-out: LC50 (the source's name). In outline: (§2)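 Cells (Caki-1 renal carcinoma with wild-type p53 as negative control; C33A cervical and Ramos RA1 lymphocyte lines with mutant p53) plated sub-confluent at 1 × 10⁵ cells/mL in RPMI with 10% FBS. Compounds added at 0.001–100 for 72 h, with a positive control and a vehicle negative control. LC50 is the concentration killing 50% of cells.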

The nature of assay [4]: Lethal concentration required to kill 50% Ramos RA1 cells of the human lymphocyte with a mutation at Asp 254. Format: functional. The settings on record: read-out: LC50 (the source's name). The method, boiled down:
as §2

For `C=C1C(=O)C2(CS(=O)(=O)NCC(C)C)CCC1C2(C)C` (stereo not drawn), the Fold selectivity is listed as 1.95 with CAKI-1 [1] and 2.13 in the assay on CAKI-1 [2]. The CC50 in the assay on CAKI-1 [3] stood at 334 µM; in assay [4], 157 µM.

In the case of `O=C1C2CCN(CC2)C1(CO)CO`, the Fold selectivity in the assay on CAKI-1 [1] came out at 6.4; with CAKI-1 [2], 9.42. For the same molecule, the results for the CC50 (in the assay on CAKI-1 [3]; in assay [4]) were 162 µM and 17.2 µM, respectively.

Consider `C=C1C(=O)C2(C(=O)OC)CCC1C2(C)C` (stereo not drawn), for which the Fold selectivity with CAKI-1 [1] is given as 1.54; in the assay with CAKI-1 [2], 1.36. For the same molecule, the CC50 with CAKI-1 [3] turned out to be 36 µM; in assay [4] it was 26.4 µM.

With `CC(C)=C1CC[C@H](C)CC1=O`, the results for the Fold selectivity with CAKI-1 [1] and in the assay with CAKI-1 [2] were 1.83 and 1.29, respectively. For the same molecule, the CC50 came to 657 µM with CAKI-1 [3] and 509 µM in assay [4].

With `COc1ccc(/C=C/c2nc(NCCCN(C)C)c3ccccc3n2)cc1`, the Fold selectivity with CAKI-1 [1] is 0.69; in the assay on CAKI-1 [2], 0.65. The CC50 in the assay on CAKI-1 [3] was determined as 9.3 µM; in assay [4] it was 14.3 µM.

As for `C=C1C2=NS(=O)(=O)CC23CCC1C3(C)C` (stereo not drawn), the Fold selectivity was 6.36 in the assay on CAKI-1 [1] and 7.57 in the assay with CAKI-1 [2]. In addition, the CC50 in the assay on CAKI-1 [3] was 15.9 µM; in assay [4], 2.1 µM.

Turning to `C=C1CCc2cc(OC)ccc2C1=O`, the figures for the Fold selectivity with CAKI-1 [1] and in the assay on CAKI-1 [2] were 0.65 and 9, respectively. Moreover, the results for the CC50 (with CAKI-1 [3]; in assay [4]) were 16.2 µM and 1.8 µM, respectively.

Consider `C=C1C(=O)C2(C(=O)NCC(C)C)CCC1C2(C)C` (stereo not drawn), for which the Fold selectivity with CAKI-1 [1] came to 8.07; in the assay on CAKI-1 [2] it was 7.95. Moreover, the CC50 in the assay on CAKI-1 [3] was 171 µM; in assay [4] it was 21.5 µM.

`C=C1C(=O)C2CC1C1CCCC21` (stereo not drawn): the Fold selectivity is 10.15 in the assay on CAKI-1 [1] and 7.74 in the assay with CAKI-1 [2]. Further, the figures for the CC50 (in the assay with CAKI-1 [3]; in assay [4]) were 271 µM and 35 µM, respectively.

`C=C1CCc2cc(OC)c(OC)cc2C1=O`: the Fold selectivity amounted to 0.7 in the assay on CAKI-1 [1] and 3.24 in the assay on CAKI-1 [2]. Besides, the CC50 in the assay on CAKI-1 [3] was determined as 15.9 µM; in assay [4] it was 4.9 µM.

As to `C=C1C(=O)C2(CS(=O)(=O)Nc3ccc(OC)cc3)CCC1C2(C)C` (stereo not drawn), the Fold selectivity in the assay with CAKI-1 [1] was 8.51; in the assay on CAKI-1 [2], 8.98. The CC50 in the assay with CAKI-1 [3] stood at 114 µM; in assay [4], 12.7 µM.

For `C=C1CCOC1=O` [TULIPALINE A], the Fold selectivity in the assay on CAKI-1 [1] came to 1.13; in the assay on CAKI-1 [2], 1.41. For the same molecule, the CC50 in the assay with CAKI-1 [3] was determined as 55.4 µM; in assay [4], 39.3 µM.

On to `C=C1CC2CCC1C2` (stereo not drawn), for which the CC50 (with CAKI-1 [3]; in assay [4]) was greater than 924 µM throughout.

Take `C=C1/C(=N/O)C2CCC1C2` (stereo not drawn): the CC50 with CAKI-1 [3] is greater than 728 µM.

Take `C=C1C(=O)C2(C(=O)O)CCC1C2(C)C` (stereo not drawn): the Fold selectivity in the assay with CAKI-1 [1] is recorded as 1.15; in the assay with CAKI-1 [2], 1.46. For the same molecule, the CC50 was 515 µM in the assay with CAKI-1 [3] and 353 µM in assay [4].

Consider `C=C1C(=O)C2(CS(=O)(=O)NCc3ccc(OC)cc3)CCC1C2(C)C` (stereo not drawn), for which the Fold selectivity in the assay with CAKI-1 [1] came out at 1.93; in the assay with CAKI-1 [2] it was 2.72. Moreover, the CC50 with CAKI-1 [3] was determined as 190 µM; in assay [4], 69.9 µM.

Consider `C=C1C2CCC(C2)C1O` (stereo not drawn), for which the Fold selectivity was 3.9 with CAKI-1 [1] and 1 in the assay on CAKI-1 [2]. The CC50 (in the assay with CAKI-1 [3]; in assay [4]) was 805 µM each time.

For `C=C1C(=O)C2(C(=O)NCc3ccc(OC)cc3)CCC1C2(C)C` (stereo not drawn), the Fold selectivity with CAKI-1 [1] was determined as 7.31; in the assay on CAKI-1 [2], 7.55. In addition, the CC50 in the assay with CAKI-1 [3] worked out at 120 µM; in assay [4], 15.9 µM.

For `C=C1C(=O)C2CCC1C2` (stereo not drawn), the Fold selectivity in the assay on CAKI-1 [1] turned out to be 29.7; in the assay on CAKI-1 [2], 13.16. Also, the CC50 with CAKI-1 [3] amounted to 109 µM; in assay [4] it was 8.28 µM.

With `C=C1C(=O)C2(C(=O)Nc3ccc(OC)cc3)CCC1C2(C)C` (stereo not drawn), the figures for the Fold selectivity in the assay with CAKI-1 [1] and in the assay on CAKI-1 [2] were 7.11 and 7.55, respectively. The CC50 with CAKI-1 [3] came out at 108 µM; in assay [4], 14.3 µM.

As to `C=C1Cc2cc(OC)ccc2C1=O`, the Fold selectivity is reported as 1.45 in the assay on CAKI-1 [1] and 9.53 in the assay with CAKI-1 [2]. Also, the CC50 with CAKI-1 [3] is 30.5 µM; in assay [4], 3.2 µM.

`O=C1CC2CCC1C2` (stereo not drawn): the CC50 (in the assay with CAKI-1 [3]; in assay [4]) was greater than 618 µM each time.

On to `C=C1C(=O)C2CCC1(C)C2(C)C` (stereo not drawn), for which the Fold selectivity in the assay on CAKI-1 [1] and with CAKI-1 [2] was 1 throughout. Moreover, the CC50 (with CAKI-1 [3]; in assay [4]) was 609 µM throughout.

As for `C=C1CCc2ccccc2C1=O`, the Fold selectivity in the assay with CAKI-1 [1] is listed as 1.1; in the assay with CAKI-1 [2], 2.37. Also, the CC50 with CAKI-1 [3] worked out at 30.6 µM; in assay [4], 12.9 µM.

Consider `C=C1C(=O)[C@@]2(C)CC[C@H]1C2(C)C`, for which the Fold selectivity with CAKI-1 [1] is listed as 3.29; with CAKI-1 [2], 1. Moreover, the CC50 (in the assay with CAKI-1 [3]; in assay [4]) was 609 µM in each case.
